# Source: ChEMBL document CHEMBL5653631, “A Potent and Selective ULK1 Inhibitor Suppresses Autophagy and Sensitizes Cancer Cells to Nutrient Stress” (iScience, 2018)
# Columns and labels:
# [1] = target: T1, Serine/threonine-protein kinase Nek11 (Homo sapiens) (UniProt Q8NG66); test: Inhibition of human recombinant NEK11 at 500 nM in presence of ATP by radiometric assay relative to control
# T1 sequence (whole entry): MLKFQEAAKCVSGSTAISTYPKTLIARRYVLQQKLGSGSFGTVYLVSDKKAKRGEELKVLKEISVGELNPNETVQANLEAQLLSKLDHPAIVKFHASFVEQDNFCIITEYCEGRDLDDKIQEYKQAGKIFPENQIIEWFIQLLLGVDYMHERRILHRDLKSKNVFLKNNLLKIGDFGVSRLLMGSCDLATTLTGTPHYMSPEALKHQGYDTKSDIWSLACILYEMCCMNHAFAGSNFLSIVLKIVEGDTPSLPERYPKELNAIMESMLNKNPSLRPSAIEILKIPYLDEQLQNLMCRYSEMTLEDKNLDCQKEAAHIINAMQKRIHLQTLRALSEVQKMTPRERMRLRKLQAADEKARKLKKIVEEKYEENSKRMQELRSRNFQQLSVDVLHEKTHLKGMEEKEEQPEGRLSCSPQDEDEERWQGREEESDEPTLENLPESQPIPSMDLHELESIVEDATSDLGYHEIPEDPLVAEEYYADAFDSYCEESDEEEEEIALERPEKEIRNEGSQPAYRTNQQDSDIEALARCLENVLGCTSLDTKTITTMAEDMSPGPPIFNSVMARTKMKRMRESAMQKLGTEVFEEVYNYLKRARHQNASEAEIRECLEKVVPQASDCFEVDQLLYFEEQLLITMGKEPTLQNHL
# [2] = target: Ephrin type-A receptor 2 (Homo sapiens) (UniProt P29317); test: Inhibition of human recombinant EphA2 at 500 nM related to control ULK1
# [3] = target: Tyrosine-protein kinase CSK (Homo sapiens) (UniProt P41240); test: Inhibition of human recombinant CSK at 500 nM related to control ULK1
# [4] = target: Interleukin-1 receptor-associated kinase 1 (Homo sapiens) (UniProt P51617); test: Inhibition of human recombinant IRAK1 at 500 nM in presence of ATP by radiometric assay relative to control
# [5] = target: 3-phosphoinositide-dependent protein kinase 1 (Homo sapiens) (UniProt O15530); test: Inhibition of human recombinant PDK1 at 15 nM related to control ULK1
# [6] = target: 3-phosphoinositide-dependent protein kinase 1 (Homo sapiens) (UniProt O15530); test: Inhibition of human recombinant PDK1 at 15 nM in presence of ATP by radiometric assay relative to control
# [7] = target: T2, Serine/threonine-protein kinase haspin (Homo sapiens) (UniProt Q8TF76); test: Inhibition of human recombinant Haspin at 15 nM in presence of ATP by radiometric assay relative to control
# T2 sequence (whole entry): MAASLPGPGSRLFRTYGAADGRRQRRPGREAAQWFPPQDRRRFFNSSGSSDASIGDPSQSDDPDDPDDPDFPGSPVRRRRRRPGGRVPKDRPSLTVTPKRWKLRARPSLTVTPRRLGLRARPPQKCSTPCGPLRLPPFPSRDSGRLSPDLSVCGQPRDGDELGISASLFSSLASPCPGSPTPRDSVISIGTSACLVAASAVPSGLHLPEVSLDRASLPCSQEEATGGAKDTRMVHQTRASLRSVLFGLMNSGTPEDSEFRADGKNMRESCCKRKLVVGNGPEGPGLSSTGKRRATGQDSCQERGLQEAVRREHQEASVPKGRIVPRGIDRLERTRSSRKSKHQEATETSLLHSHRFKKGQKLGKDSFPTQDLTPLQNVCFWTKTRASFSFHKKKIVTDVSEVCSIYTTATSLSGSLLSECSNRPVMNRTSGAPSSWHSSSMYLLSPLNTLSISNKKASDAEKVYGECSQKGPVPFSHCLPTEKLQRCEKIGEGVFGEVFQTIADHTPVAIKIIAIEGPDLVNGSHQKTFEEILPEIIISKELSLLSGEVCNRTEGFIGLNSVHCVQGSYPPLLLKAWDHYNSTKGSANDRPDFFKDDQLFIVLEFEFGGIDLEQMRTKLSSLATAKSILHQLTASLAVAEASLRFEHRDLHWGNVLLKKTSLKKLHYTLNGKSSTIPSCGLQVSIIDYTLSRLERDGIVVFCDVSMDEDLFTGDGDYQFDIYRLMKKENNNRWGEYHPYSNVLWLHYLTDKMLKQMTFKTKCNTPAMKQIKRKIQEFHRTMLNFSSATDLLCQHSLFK
# [8] = target: T3, TGF-beta receptor type-1 (Homo sapiens) (UniProt P36897); test: Inhibition of human recombinant TGFbR1 at 40 nM related to control ULK1
# T3 sequence (whole entry): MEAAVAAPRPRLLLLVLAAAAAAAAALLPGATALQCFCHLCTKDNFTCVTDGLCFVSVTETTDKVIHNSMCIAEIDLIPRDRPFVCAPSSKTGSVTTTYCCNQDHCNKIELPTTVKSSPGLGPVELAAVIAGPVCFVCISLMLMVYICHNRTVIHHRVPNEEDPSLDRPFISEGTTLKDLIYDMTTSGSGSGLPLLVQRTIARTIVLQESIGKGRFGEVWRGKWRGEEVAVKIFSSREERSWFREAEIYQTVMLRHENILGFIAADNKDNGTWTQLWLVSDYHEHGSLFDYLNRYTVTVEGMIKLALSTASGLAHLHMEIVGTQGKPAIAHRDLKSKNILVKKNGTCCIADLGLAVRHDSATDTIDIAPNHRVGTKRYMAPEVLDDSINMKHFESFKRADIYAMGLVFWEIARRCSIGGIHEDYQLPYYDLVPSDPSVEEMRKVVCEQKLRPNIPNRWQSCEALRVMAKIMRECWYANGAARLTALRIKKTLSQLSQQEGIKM
# [9] = target: Casein kinase I isoform gamma-2 (Homo sapiens) (UniProt P78368); test: Inhibition of human recombinant CK1g2 at 40 nM related to control ULK1
# [10] = target: Protein-tyrosine kinase 6 (Homo sapiens) (UniProt Q13882); test: Inhibition of human recombinant BRK at 40 nM in presence of ATP by radiometric assay relative to control
# How it was run: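 Part of a radiometric in vitro activity panel of 327 recombinant human kinases. Each kinase was tested in duplicate at one inhibitor concentration. Activity remaining was expressed as a percentage of the vehicle control, and percent inhibition was taken as 100 minus that value.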
# [11] = target: Tyrosine-protein kinase BTK (Homo sapiens) (UniProt Q06187); test: Inhibition of human recombinant BTK at 40 nM in presence of ATP by radiometric assay relative to control
# [12] = target: Death-associated protein kinase 1 (Homo sapiens) (UniProt P53355); test: Inhibition of human recombinant DAPK1 at 40 nM related to control ULK1
# [13] = target: Myosin light chain kinase 2, skeletal/cardiac muscle (Homo sapiens) (UniProt Q9H1R3); test: Inhibition of human recombinant skMLCK at 40 nM related to control ULK1
# Chain of Myosin light chain kinase 2, skeletal/cardiac muscle (Homo sapiens) (Q9H1R3 whole entry): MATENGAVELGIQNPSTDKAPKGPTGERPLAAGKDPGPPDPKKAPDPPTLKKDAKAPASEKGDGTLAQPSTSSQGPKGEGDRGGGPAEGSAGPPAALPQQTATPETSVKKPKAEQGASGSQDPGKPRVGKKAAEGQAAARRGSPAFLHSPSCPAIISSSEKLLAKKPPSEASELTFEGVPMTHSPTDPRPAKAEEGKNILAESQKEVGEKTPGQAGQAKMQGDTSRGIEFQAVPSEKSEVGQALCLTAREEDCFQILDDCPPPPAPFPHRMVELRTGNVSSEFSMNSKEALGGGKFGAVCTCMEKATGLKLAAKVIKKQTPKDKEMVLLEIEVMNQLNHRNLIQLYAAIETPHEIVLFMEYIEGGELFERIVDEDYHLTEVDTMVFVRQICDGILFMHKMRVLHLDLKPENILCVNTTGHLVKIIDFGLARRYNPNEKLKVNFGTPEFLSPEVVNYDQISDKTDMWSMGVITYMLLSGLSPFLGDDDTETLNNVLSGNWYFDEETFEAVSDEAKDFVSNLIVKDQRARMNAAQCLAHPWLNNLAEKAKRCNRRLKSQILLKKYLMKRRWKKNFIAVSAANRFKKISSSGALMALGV
# Chain of 3-phosphoinositide-dependent protein kinase 1 (Homo sapiens) (O15530 whole entry, looked up): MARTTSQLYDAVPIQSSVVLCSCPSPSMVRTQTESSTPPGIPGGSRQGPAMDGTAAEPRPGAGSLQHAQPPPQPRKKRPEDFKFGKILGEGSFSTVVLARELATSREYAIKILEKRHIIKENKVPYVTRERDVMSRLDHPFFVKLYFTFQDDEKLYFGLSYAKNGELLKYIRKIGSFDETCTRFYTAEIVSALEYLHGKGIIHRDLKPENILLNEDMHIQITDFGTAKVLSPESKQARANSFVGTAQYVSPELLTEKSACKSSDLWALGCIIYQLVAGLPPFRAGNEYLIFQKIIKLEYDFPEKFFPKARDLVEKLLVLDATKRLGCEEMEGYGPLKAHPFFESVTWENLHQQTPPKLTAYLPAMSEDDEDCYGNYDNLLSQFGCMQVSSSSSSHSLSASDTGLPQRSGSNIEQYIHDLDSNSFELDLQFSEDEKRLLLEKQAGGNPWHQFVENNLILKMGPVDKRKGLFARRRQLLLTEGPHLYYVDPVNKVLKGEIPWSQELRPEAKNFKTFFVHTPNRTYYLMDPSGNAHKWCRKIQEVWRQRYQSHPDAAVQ
# Chain of Interleukin-1 receptor-associated kinase 1 (Homo sapiens) (P51617 whole entry, looked up): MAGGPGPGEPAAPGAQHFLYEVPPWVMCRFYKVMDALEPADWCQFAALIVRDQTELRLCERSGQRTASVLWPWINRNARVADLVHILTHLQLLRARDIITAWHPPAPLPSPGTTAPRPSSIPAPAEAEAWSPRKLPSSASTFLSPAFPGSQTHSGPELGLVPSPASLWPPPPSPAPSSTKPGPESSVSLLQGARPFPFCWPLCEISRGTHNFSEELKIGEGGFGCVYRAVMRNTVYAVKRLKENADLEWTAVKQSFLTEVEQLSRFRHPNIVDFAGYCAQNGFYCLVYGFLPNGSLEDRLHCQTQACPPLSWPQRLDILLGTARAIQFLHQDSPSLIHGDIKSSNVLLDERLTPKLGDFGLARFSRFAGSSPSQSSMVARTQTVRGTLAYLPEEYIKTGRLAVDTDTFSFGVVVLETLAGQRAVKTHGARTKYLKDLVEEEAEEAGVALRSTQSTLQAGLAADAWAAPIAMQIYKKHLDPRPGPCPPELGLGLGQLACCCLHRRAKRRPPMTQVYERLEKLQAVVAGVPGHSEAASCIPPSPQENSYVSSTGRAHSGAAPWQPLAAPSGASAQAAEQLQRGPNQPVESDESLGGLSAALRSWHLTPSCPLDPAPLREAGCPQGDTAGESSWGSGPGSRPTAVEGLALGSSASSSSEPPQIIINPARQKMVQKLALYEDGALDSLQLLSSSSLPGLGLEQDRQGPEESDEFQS
# Chain of Ephrin type-A receptor 2 (Homo sapiens) (P29317 whole entry): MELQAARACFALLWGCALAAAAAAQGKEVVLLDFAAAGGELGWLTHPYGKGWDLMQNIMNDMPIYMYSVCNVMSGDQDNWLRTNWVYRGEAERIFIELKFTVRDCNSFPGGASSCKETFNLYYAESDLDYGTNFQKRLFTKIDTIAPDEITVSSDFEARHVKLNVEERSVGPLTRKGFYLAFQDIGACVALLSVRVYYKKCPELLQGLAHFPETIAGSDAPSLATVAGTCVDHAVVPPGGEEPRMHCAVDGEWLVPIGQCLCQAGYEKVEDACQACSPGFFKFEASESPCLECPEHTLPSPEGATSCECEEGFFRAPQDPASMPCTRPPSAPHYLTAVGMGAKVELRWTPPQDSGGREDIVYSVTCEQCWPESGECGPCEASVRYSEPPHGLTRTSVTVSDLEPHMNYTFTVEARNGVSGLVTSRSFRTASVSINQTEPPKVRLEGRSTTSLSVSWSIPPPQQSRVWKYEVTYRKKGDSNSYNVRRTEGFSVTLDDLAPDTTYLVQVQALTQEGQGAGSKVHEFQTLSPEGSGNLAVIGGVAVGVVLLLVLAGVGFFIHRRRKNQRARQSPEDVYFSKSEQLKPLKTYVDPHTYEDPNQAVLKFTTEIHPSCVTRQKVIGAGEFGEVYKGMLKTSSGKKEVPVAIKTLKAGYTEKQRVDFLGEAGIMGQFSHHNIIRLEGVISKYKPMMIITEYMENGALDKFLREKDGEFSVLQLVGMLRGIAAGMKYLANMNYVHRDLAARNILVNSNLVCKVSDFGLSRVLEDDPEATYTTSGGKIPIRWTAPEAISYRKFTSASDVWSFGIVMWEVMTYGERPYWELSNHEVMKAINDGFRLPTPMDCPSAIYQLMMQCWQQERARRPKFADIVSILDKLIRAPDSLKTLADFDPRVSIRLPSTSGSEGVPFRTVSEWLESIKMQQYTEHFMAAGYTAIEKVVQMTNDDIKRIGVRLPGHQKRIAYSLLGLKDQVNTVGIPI
# Chain of Casein kinase I isoform gamma-2 (Homo sapiens) (P78368 whole entry, looked up, canonical isoform): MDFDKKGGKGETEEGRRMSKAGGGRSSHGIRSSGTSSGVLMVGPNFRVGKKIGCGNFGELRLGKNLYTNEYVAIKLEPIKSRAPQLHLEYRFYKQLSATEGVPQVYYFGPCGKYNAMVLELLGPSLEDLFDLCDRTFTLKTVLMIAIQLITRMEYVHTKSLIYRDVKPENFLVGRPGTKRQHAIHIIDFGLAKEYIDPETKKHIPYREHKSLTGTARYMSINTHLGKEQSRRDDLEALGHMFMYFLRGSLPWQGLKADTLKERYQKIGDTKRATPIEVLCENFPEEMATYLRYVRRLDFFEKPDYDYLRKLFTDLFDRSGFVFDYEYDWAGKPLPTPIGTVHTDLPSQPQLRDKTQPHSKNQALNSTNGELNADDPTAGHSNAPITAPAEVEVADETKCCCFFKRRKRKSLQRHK
# Chain of Tyrosine-protein kinase CSK (Homo sapiens) (P41240 2-450 limits assumed): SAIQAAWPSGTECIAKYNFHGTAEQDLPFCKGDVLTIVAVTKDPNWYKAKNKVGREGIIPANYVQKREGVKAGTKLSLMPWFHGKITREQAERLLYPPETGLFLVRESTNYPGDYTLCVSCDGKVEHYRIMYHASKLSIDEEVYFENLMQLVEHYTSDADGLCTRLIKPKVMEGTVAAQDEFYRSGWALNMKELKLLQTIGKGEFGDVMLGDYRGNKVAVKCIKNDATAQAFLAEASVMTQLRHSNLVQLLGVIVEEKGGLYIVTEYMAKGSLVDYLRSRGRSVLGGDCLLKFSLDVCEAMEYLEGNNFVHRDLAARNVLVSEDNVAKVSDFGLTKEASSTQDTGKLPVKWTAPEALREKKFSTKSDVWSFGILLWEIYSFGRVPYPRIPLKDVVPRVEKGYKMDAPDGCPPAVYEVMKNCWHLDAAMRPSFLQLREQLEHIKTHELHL
# Chain of Protein-tyrosine kinase 6 (Homo sapiens) (Q13882 whole entry, looked up): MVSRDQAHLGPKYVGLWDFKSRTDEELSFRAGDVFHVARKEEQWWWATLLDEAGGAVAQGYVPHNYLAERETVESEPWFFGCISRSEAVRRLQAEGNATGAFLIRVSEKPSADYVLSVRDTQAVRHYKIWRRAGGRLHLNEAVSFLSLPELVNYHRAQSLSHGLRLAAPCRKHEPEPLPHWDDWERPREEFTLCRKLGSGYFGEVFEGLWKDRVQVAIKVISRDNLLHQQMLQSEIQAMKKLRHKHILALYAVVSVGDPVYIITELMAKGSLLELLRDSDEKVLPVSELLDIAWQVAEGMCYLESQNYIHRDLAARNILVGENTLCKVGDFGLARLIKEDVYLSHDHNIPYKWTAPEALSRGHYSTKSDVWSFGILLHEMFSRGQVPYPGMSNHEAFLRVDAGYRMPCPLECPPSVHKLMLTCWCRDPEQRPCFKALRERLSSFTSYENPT
# Chain of Tyrosine-protein kinase BTK (Homo sapiens) (Q06187 whole entry): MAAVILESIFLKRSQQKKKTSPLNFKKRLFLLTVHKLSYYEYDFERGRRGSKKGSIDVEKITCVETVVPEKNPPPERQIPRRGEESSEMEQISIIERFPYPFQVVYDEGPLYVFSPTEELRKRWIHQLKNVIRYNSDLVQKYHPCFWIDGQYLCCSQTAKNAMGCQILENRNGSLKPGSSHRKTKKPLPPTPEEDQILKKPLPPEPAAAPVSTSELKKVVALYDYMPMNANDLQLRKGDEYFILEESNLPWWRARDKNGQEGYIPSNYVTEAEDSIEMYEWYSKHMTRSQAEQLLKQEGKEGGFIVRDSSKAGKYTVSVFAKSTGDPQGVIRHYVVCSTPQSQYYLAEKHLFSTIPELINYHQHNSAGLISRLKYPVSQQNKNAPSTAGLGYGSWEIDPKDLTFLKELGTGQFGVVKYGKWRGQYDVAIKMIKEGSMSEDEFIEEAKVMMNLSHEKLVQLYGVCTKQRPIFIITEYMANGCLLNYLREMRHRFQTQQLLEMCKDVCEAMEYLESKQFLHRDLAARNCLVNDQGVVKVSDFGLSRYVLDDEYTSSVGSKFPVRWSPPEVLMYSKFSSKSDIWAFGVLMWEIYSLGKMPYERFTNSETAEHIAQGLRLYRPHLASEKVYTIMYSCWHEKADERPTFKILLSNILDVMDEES
structure (smiles),measurement,setting,value
CNC(=O)c1ccccc1Oc1nc(Nc2cc(OC)c(OC)c(OC)c2)ncc1Br,inhibition,[1],8%
same,fold change (FC),[2],0.03
same,fold change (FC),[3],0.03
same,inhibition,[4],15%
CC(C)[C@H](NC(=O)c1cc(-c2cnn3cc(-c4ccc(OCCN5CCCCC5)cc4)cnc23)cs1)C(F)(F)F,fold change (FC),[5],0.07
same,inhibition,[6],6%
same,inhibition,[7],0%
O=C(N[C@@H](C1CC1)C(F)(F)F)c1cc(-c2cnn3cc(-c4ccc(F)cc4)cnc23)cs1,fold change (FC),[8],0
same,fold change (FC),[9],0.07
same,inhibition,[10],0%
same,inhibition,[11],0%
same,fold change (FC),[12],0
same,fold change (FC),[13],0
